Consider 1 molecule from ChEMBL document CHEMBL3804820, “2-hydroxyisoquinoline-1,3(2H,4H)-diones (HIDs) as human immunodeficiency virus type 1 integrase inhibitors: Influence of the alkylcarboxamide substitution of position 4” (Eur J Med Chem, 2016).

Each structure is given as a SMILES string.

Data set [1] in a line: Plasma protein binding in human at 10 uM incubated for 4 hrs by equilibrium dialysis method. The format is ADME, cell-free. To be noted: read-out: PPB. Put shortly:
(§1)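 Human plasma protein binding, given as percent bound and percent recovery, in a standard contract assay.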

A short description of data set [2]: Cytotoxicity against human HepG2 cells assessed as reduction in nuclear size at 100 uM after 72 hrs by fluorescent image analysis relative to untreated control. The format is cell-based. To be noted: read-out: INH. The method, boiled down: (§2)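 Contract in vitro cytotoxicity panel covering cell number, intracellular free calcium, nuclear size, membrane permeability and mitochondrial membrane potential. Compounds tested at 1.0, 30.0 and 100.0 µM; values are percentage change versus untreated control, and IC50 where derived.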

A short description of data set [3]: Cytotoxicity against human HepG2 cells assessed as reduction in mitochondrial membrane potential at 30 uM after 72 hrs by fluorescent image analysis relative to untreated control. The format is cell-based. Particulars: read-out: INH. Put shortly:
as §2

The target in data set [4] is CYP3A4 (Homo sapiens, UniProt P08684). Nature of the data set: Inhibition of human recombinant CYP3A4 using BFC as substrate at 10 uM incubated for 30 mins by fluorimetry relative to control. The format is ADME. To be noted: recombinant CYP3A4, probe BFC. Put shortly:
(§3)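 Recombinant CYP isoforms, each with its fluorogenic substrate: CYP1A2 and CYP2C19 with CEC, CYP2C9 and CYP2D6 with MFC, CYP3A4 with BFC. Read as percentage inhibition of control, standard contract assays.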

A short description of data set [5]: Cytotoxicity against human HepG2 cells assessed as reduction in nuclear size at 30 uM after 72 hrs by fluorescent image analysis relative to untreated control. The format is cell-based. Particulars: read-out: INH. Put shortly: as §2
The subject of data set [6] is HepG2. The data set is described as follows: Cytotoxicity against human HepG2 cells assessed as increase in membrane permeability at 100 uM after 72 hrs by fluorescent image analysis relative to untreated control. The format is cell-based. Particulars: hepg2, 72 h.
The target in data set [7] is CYP2C9 (Homo sapiens, UniProt P11712). The data set is described as follows: Inhibition of human recombinant CYP2C9 using MFC as substrate at 10 uM incubated for 40 mins by fluorimetry relative to control. The format is ADME. To be noted: recombinant CYP2C9, probe MFC. The method, boiled down: as §3
A short description of data set [8]: Partition coefficient , log D of the compound in n-octanol/PBS at pH 7.4. The format is physicochemical. The method, boiled down:
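Log D measured by n-octanol/PBS partition at pH 7.4, in a standard contract assay.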

The nature of data set [9]: Cytotoxicity against human HepG2 cells assessed as reduction in mitochondrial membrane potential at 100 uM after 72 hrs by fluorescent image analysis relative to untreated control. The format is cell-based. Particulars: read-out: INH. Put shortly: as §2
The target of data set [10] is T1, hERG (KCNH2) (Homo sapiens, UniProt Q12809). The data set is described as follows: in vitro. Particulars: CHO-K1 cells expressing human ERG.
The target of data set [11] is T1, hERG (KCNH2). Nature of the data set: in vitro. To be noted: CHO-K1 cells expressing human ERG. This is another data set of the same source.
In data set [12] the test system is Human immunodeficiency virus 1. Nature of the data set: Antiviral activity against HIV1 3B infected in human MT4 cells assessed as reduction in virus-induced cytopathic effect by MTT assay. The format is functional, organism-based. To be noted: Human immunodeficiency virus 1, 3B. Put shortly:
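MT-4 cells infected with 100-300 CCID50 of HIV-1 IIIB, in the presence of 5-fold serial dilutions of compound. Cytopathic effect read by MTT reduction to formazan, measured spectrophotometrically. EC50 is the concentration giving 50% protection against virus-induced CPE.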

Data set [13] concerns the target T2, Human immunodeficiency virus type 1 integrase (Human immunodeficiency virus 1, UniProt Q7ZJM1). Nature of the data set: Inhibition of HIV1 integrase using 3'-biotin-labelled and 5'-digoxigenin-labelled oligonucleotide substrate incubated for 1 hr by ELISA. Put shortly: (§4)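 ELISA with a 3'-biotin oligo and a 5'-digoxigenin partner oligo. Overall assay uses the full complementary oligo; strand transfer uses a precleaved oligo lacking the 3'-GT. Integrase at 160 nM final, annealed oligos 7 nM, in 10 mM MgCl2, 5 mM DTT, 20 mM HEPES pH 7.5, 0.5% PEG, 15% DMSO. Run 1 h at 37 °C, products denatured with NaOH, detected on avidin plates.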
(In an ELISA, binding on a coated surface is turned into a signal by an enzyme label.)

The subject of data set [14] is HepG2. Nature of the data set: Cytotoxicity against human HepG2 cells assessed as increase in intracellular free calcium level at 30 uM after 72 hrs by fluorescent image analysis relative to untreated control. The format is cell-based. Particulars: hepg2, 72 h. Put shortly: as §2
Data set [15] concerns the target CYP2C19 (Homo sapiens, UniProt P33261). The data set is described as follows: Inhibition of human recombinant CYP2C19 using CEC as substrate at 10 uM incubated for 50 mins by fluorimetry relative to control. Particulars: recombinant CYP2C19, probe CEC. The format is ADME. The method, boiled down: as §3
The target in data set [16] is T2, Human immunodeficiency virus type 1 integrase. Nature of the data set: Inhibition of HIV1 integrase strand transfer activity using 5'[digoxigenin]-GACCCTTTTAGTCAGTGTGGAAAATCTCTAGCA-3' as substrate incubated for 1 hr by ELISA. Put shortly: as §4
For data set [17], the system named is HepG2. The data set is described as follows: Cytotoxicity against human HepG2 cells assessed as increase in membrane permeability at 30 uM after 72 hrs by fluorescent image analysis relative to untreated control. The format is cell-based. To be noted: hepg2, 72 h.
Data set [18] deals with CYP2D6 (Homo sapiens, UniProt P10635). The data set is described as follows: Inhibition of human recombinant CYP2D6 using MFC as substrate at 10 uM incubated for 40 mins by fluorimetry relative to control. The format is ADME. Particulars: recombinant CYP2D6, probe MFC. Put shortly: as §3
Data set [19] can be described thus: Cytotoxicity against human HepG2 cells assessed as reduction in cell number at 100 uM after 72 hrs by fluorescent image analysis relative to untreated control. The format is cell-based. To be noted: read-out: INH. The method, boiled down: as §2
Data set [20] is described as follows: Cytotoxicity against human HepG2 cells assessed as reduction in cell number at 30 uM after 72 hrs by fluorescent image analysis relative to untreated control. The format is cell-based. To be noted: read-out: INH. Put shortly: as §2
For data set [21], the system named is Human immunodeficiency virus 1. The data set is described as follows: Selectivity ratio of EC50 for raltegravir resistant HIV1 harboring integrase Q148H mutant infected in human MT4 cells to EC50 for wild type HIV1 3B infected in human MT4 cells. The format is functional. The method, boiled down: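 MT-4/MTT cytopathic-effect assay in human MT-4 lymphocytes. Cells were infected with 100–300 CCID50 of each virus stock in the presence of 5-fold serial drug dilutions. The HIV-1 IIIB wild-type stock was titrated on MT-4 cells. Viability was read spectrophotometrically as formazan from MTT reduction. EC50 is the concentration giving 50% protection against CPE for each strain. Fold-change is mutant-strain EC50 relative to wild-type EC50.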

Data set [22] in a line: Plasma protein binding in human assessed as drug recovery at 10 uM incubated for 4 hrs by equilibrium dialysis method. To be noted: read-out: Drug recovery. The format is ADME, cell-free. The method, boiled down:
as §1
Background: In equilibrium dialysis only unbound substance equilibrates across the membrane.

T1 sequence (Q12809 whole entry): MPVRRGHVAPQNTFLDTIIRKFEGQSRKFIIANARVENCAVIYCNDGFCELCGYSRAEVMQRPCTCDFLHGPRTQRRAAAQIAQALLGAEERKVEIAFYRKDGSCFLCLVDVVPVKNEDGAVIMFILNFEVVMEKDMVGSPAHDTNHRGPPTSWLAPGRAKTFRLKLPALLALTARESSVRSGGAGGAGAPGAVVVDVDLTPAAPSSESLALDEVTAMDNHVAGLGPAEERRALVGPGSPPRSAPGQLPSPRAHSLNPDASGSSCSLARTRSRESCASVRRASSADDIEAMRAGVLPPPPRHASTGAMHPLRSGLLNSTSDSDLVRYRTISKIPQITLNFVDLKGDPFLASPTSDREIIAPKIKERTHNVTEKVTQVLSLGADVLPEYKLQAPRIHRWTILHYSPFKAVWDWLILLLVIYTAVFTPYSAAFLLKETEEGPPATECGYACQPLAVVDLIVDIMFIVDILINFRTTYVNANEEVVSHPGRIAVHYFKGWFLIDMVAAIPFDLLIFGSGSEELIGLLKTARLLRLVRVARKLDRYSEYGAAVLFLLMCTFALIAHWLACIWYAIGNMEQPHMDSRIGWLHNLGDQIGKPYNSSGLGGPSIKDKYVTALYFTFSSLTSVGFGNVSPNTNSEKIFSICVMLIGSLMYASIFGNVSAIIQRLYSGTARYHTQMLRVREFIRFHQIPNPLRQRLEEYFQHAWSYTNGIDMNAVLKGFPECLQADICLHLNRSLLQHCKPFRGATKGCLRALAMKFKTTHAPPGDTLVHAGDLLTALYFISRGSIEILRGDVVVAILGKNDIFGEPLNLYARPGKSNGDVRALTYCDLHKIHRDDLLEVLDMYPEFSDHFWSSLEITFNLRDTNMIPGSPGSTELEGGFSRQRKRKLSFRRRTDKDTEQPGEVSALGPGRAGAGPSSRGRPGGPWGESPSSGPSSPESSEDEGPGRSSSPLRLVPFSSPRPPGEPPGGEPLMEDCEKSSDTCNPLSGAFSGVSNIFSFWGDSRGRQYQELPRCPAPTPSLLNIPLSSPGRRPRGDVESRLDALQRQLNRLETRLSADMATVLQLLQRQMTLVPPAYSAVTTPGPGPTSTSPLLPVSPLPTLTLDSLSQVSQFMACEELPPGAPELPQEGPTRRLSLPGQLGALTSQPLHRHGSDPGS
T2 sequence (Q7ZJM1 whole entry): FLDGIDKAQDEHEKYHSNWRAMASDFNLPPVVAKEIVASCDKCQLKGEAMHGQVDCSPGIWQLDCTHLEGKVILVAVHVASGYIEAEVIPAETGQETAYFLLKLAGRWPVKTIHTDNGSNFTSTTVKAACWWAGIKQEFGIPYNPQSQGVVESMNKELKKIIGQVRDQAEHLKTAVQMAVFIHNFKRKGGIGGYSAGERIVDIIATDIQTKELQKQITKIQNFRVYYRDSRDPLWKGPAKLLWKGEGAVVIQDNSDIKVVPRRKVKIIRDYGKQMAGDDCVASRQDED
Sequence of CYP2D6 (P10635 whole entry): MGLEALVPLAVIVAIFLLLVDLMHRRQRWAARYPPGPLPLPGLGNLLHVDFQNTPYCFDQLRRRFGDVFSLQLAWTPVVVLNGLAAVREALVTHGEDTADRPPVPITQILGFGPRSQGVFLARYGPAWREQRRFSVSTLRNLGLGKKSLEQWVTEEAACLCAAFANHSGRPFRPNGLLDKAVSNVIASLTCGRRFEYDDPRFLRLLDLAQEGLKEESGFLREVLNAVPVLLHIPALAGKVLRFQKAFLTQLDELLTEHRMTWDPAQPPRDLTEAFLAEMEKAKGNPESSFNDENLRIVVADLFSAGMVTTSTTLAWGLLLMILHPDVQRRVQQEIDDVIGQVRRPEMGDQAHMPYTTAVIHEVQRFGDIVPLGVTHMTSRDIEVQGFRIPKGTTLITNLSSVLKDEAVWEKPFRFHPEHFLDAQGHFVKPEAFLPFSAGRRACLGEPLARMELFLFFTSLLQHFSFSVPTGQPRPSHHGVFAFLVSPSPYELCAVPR
Sequence of CYP2C19 (P33261 whole entry): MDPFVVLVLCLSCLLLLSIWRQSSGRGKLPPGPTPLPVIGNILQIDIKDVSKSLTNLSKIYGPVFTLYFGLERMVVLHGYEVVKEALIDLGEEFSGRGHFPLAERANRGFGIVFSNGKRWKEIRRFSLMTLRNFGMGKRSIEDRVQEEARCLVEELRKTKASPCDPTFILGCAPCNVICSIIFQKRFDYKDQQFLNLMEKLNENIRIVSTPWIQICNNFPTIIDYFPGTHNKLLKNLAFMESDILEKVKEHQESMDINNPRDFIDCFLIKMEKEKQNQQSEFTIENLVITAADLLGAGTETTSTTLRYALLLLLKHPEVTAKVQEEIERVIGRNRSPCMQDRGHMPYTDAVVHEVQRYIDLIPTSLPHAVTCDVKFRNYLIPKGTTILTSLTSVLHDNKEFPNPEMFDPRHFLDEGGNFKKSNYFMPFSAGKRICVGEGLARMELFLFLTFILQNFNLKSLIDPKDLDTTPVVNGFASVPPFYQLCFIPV
Sequence of CYP2C9 (P11712 whole entry): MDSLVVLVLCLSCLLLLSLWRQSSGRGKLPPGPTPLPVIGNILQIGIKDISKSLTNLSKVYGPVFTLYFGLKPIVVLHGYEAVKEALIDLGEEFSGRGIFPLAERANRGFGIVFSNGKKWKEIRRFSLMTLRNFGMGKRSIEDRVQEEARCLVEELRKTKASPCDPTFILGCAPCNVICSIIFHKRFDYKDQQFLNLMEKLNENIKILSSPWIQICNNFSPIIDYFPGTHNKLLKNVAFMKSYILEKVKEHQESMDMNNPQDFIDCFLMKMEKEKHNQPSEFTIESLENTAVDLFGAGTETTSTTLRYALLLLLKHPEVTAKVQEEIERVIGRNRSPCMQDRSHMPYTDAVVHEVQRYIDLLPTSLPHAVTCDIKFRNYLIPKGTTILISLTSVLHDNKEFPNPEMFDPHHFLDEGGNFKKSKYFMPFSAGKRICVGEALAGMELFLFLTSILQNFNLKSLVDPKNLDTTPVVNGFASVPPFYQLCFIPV
Sequence of CYP3A4 (P08684 whole entry, canonical isoform): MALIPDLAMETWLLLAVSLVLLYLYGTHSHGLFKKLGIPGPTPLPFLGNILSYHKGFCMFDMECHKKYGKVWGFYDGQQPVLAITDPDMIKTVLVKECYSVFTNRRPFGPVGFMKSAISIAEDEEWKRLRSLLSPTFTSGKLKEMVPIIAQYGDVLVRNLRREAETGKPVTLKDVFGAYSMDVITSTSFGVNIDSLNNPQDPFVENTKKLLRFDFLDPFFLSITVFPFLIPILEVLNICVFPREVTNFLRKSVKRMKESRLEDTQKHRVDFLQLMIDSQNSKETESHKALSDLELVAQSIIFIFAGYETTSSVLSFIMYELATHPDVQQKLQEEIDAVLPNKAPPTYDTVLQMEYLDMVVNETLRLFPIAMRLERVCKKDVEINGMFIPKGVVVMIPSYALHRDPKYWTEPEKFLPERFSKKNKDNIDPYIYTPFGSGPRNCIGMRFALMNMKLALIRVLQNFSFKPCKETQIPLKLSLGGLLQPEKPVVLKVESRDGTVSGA

The inhibition is the percentage by which the read-out fell short of the control. By logD is commonly meant lipophilicity at a set pH, counting ionised and neutral species. A low value points to lower lipophilicity. In general, EC50 refers to the midpoint of the concentration-response curve. By IC50 is commonly meant the point on the concentration scale where inhibition reaches its midpoint. Read a low IC50 as greater potency. As for `CCCCCCNC(=O)C1C(=O)N(O)C(=O)c2ccccc21` (configuration not stated), the fraction unbound at 4 h, 10 µM in [1] was 0.001. Also, the cytotoxicity at 72 h, 100 µM in data set [2] came out at 26.8%; in [9] it was 33.9%; in [19], 25.3%. Also, the cytotoxicity at 72 h, 30 µM is 5.1% in [3], 12.1% in data set [5] and 4.9% in data set [20]. Further, in data set [4], the inhibition at 0.5 h, 10 µM turned out to be 42%. The results for the Activity in [6], in data set [14] and in data set [17] were 23.6%, 5.8% and 7%, respectively. The inhibition at 40 min, 10 µM in data set [7] came to 25.3%; in data set [18], 24.6%. Moreover, in data set [8], the pH-dependent lipophilicity (logD) amounted to 1.26. This molecule also showed an inhibition at 5 min, 1 µM in [10] of 12.2%. Further, in [11], the inhibition at 5 min, 0.1 µM stood at 5.8%. The half-maximal effective concentration (EC50) in [12] turned out to be 2700 nM. Moreover, the IC50 in [13] amounted to 85 nM; in data set [16], 195 nM. Also, the inhibition at 50 min, 10 µM in data set [15] turned out to be 9.3%. Further, in data set [21], the “Ratio EC50” value turned out to be 1. Also, the recovery at 4 h, 10 µM in data set [22] worked out at 93.2%.
